APP 5UTR inh: APP translation inhibition. inhibition, % at 2 µM. AID 1285. 0.82% of 190,000 active. SH-SY5Y APP 5'UTR-luciferase reporter, luminescence;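 active = inhibition above a set limit, derived from the sample mean plus 3 SD, cut at about 45% in these data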
Ba/F3 V617F tox: reduce viability of Ba/F3 cells dependent on JAK2V617F; 1.1% of 220,000 active; inhibition, % at 5.6 µM; AID 1446; Ba/F3 EpoR-JAK2V617F viability, ATP luminescence;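 active = inhibition above the campaign mean plus 3 SD over all tested compounds, cut at about 24% in these data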;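 also: cytokine-independent growth of Ba/F3 cells driven by EpoR plus mutant JAK2; 0% = DMSO-treated cells and 100% = JAK inhibitor I control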
BaF3 tox: parental Ba/F3 viability inhibition as JAK2V617F counter-screen. CellTiter-Glo ATP luminescence. inhibition, % at 5.6 µM. 1.1% of 220,000 active;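 active = inhibition above a per-campaign cutoff, the mean inhibition of all tested compounds plus 3 SD, cut at about 27% in these data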;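 also: 0% = DMSO wells and 100% = JAK Inhibitor I control wells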
MT stabilizer: microtubule stabilization, imaging screen | 0.83% of 200,000 active | % tubulin-high responders, % at 10 µM | AID 2205 | HeLa tubulin immunostaining HCS, 24 h; share of cells brighter than vehicle mean+2SD;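 active = plate Z-score above 3 for both tubulin-high and condensed-nucleus cell shares, with cell loss under 80%, at 10 µM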;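 also: anti alpha tubulin signal scored within the nucleus-defined area of each cell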
b-catenin transl: beta-catenin nuclear translocation modulation; nuclear translocation activity, % at 5 µM; 0.3% of 190,000 active; HeLa beta-catenin nuclear translocation, immunofluorescence imaging;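 active = nuclear translocation activity above 50% at 5 µM, with a well cell count of 50 or more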;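 also: per-cell ratio of nuclear to cytoplasmic median beta-catenin stain intensity; plate controls were DMSO negative control for no effect and GSK-3 inhibitor IX positive control for full effect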
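Test system: human HeLa cells, native beta-catenin. Compound dosing: 5 µM primary single dose, 0.1% DMSO, 0.02–20 µM confirmation series. Incubation: compound exposure 24 h at 37°C. Detection: beta-catenin immunostaining with DAPI counterstain, 20x imaging, 6 fields/well. Read-out basis: Nuclear/cytoplasmic beta-catenin signal ratio, % activation.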
IEC-6 cytotox: kills IEC-6 intestinal cells in KLF5 counter-screen | 0.78% of 290,000 active | inhibition, % at 5 µM | IEC-6 cytotoxicity, luminescence viability | AID 1825; in the data active = inhibition above about 22%;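 also: 0% = plate median of test compound wells and 100% = cytotoxic reference compound wells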
* = called active by the depositor; / = not tested or not shown; ! = repeats disagree. Sampled rows, rich in hits. Any-hit rate of the full collection: about 2.2%.

SMILES | APP 5UTR inh | Ba/F3 V617F tox | BaF3 tox | MT stabilizer | b-catenin transl | IEC-6 cytotox
Cc1sc2cc3c(c(C(=O)c4ccccc4)[n+]2c1C)-c1cccc2cccc-3c12 | 14.4 | 100.0* | 88.5* | 2.7 | -0.9 | 5.8
CCCCCCCC[n+]1c(C)n(-c2ccccc2)c2ccc(NC(C)=O)cc21 | -8.9 | 86.8* | 74.5* | 5.4 | -1.6 | 9.3
CC(C)CNC(=O)c1coc(=O)c(Br)c1 | 46.6* | -1.4 | 0.4 | 1.5 | 0.0 | 5.2
COc1ccccc1N=CC1=C(O)CC(c2ccccc2)CC1=O (centres undefined) | 6.1 | 0.9 | 6.3 | 4.7 | 96.5* | -1.8
COc1ccc(-n2nc([N+](=O)[O-])c(=NCCCN3CCCC3=O)n2O)cc1 | -9.4 | -3.2 | 2.3 | 3.0 | -3.4 | -5.0
COc1ccccc1-c1cc(C(=O)N/N=C/c2sccc2C)c2ccccc2n1 | 5.1 | -0.1 | 3.5 | 2.5 | 1.5 | -3.9
CC(C)c1ccc(-c2nnn(CCC(=O)O)n2)cc1 | 82.3* | 6.1 | 4.0 | 3.7 | -0.4 | -1.2
Cc1nn2c(=O)cc(CSCC(=O)Nc3ccccc3Cl)nc2s1 | / | / | / | / | / | -6.8
Cc1ccc(NC(=S)N/N=C/c2c(Cl)cccc2Cl)c(C)c1 | 95.4* | 69.8* | 71.9* | 13.4* | 99.4* | 13.0
N#Cc1c(NC(=O)c2cccnc2)sc2c1CCC2 | -0.5 | 41.3* | 42.0* | 1.1 | / | 18.6
COC(=O)c1cc(C(=O)N2CCOCC2)cc([N+](=O)[O-])c1 | -18.0 | -0.9 | 5.4 | 2.3 | 0.5 | -0.8
CCOc1ccc(NC(=O)Cn2nnc(-c3ccccc3NC(=O)CC)n2)cc1 | -19.8 | 0.1 | 5.5 | 4.3 | 0.9 | -2.4
Cn1cc([N+](=O)[O-])c(C(=O)Nc2ccc(C(=O)N3CCCCC3)cc2)n1 | 20.9 | 5.6 | 13.7 | 5.6 | 13.4 | -0.1
COc1ccc(-c2cc(=Nc3c(C)n(C)n(-c4ccccc4)c3=O)c3ccccc3o2)cc1 | -56.7 | 6.8 | 7.6 | 5.7 | 1.7 | 13.4
O=C(CN1CCN(Cc2ccccc2)CC1)N1CCCc2c1c(=O)oc1ccc(O)cc21 | -11.1 | -2.2 | 2.7 | 34.6* | 0.3 | 11.5
Cc1ccc(-n2c(-c3ccc(Cl)cc3)c[n+]3c2CCC3)cc1 | / | 69.0* | 65.0* | / | 0.7 | -6.0
CCCc1nnc(NC(=O)c2nc(S(=O)(=O)Cc3cccc(C)c3)ncc2Cl)s1 | / | / | / | / | / | 6.9
Cc1cccc2nc(COc3ccc(-c4ccccc4)cc3)cn12 | -38.7 | 43.6* | 37.8* | 3.6 | 7.3 | 1.6
CC(=O)N/C(=N\c1nc(C)cc(C)n1)Nc1ccc(Cl)cc1Cl | / | / | / | / | / | -4.3
Cc1cc(C)c(C)c(S(=O)(=O)NCc2cccnc2)c1C | 3.8 | 4.4 | 6.0 | 2.5 | -0.3 | 0.4
CCN(CC)CCNc1ncnc2c1[nH]c1ccc(OC)cc12 | -6.8 | -0.4 | 1.6 | 2.4 | / | -5.4
Nc1cc(C(=O)O)ccc1N1CCCCC1 | 0.7 | -2.3 | 2.7 | 2.0 | -3.0 | -2.8
CS(=O)(=O)c1ccc(Sc2nc3ccccc3s2)c([N+](=O)[O-])c1 | 18.7 | 65.6* | 45.5* | 4.1 | 0.4 | -2.6
Cc1ccc(NC(=O)C2(c3ccc([N+](=O)[O-])cc3)CCCC2)cc1 | -0.5 | 2.4 | 49.7* | 4.5 | 1.9 | -0.6
O=C(CCCN1C(=O)/C(=C\c2ccccc2)SC1=S)Nc1ccc(O)cc1 | 18.6 | 0.4 | 5.1 | 2.3 | -0.1 | -2.0
SMILES | APP 5UTR inh | Ba/F3 V617F tox | BaF3 tox | MT stabilizer | b-catenin transl | IEC-6 cytotox
CN(C)c1ccc2nc3ccc(=[N+](C)C)cc-3sc2c1 | 61.6* | 97.1* | 101.4* | 4.4 | 0.4 | 5.9
N#Cc1c(NC(=O)c2ccccc2)sc2c1CCC2 | -109.3 | 37.2* | 27.8* | 33.1* | / | 13.6
COC(=O)c1sccc1NC(=S)N1CCN(c2cc(C)ccc2C)CC1 | 5.6 | 1.3 | 1.7 | 17.3* | -2.1 | -3.6
Cc1c(C(=O)N/N=C/c2ccccc2)[nH]c2ccc(Cl)cc12 | 52.5* | 4.4 | 3.8 | 12.7 | 55.6* | 7.0
Cc1c(C(=O)N/N=C/c2ccc(N(C)C)cc2)[nH]c2ccc(Cl)cc12 | 89.8* | -0.4 | 0.8 | 15.0 | 40.6 | 14.2
COc1cccc(N2CCN(c3ccc4nnc(CCC(=O)Nc5ccc(C)cn5)n4n3)CC2)c1 | / | / | / | / | / | -3.5
COc1ccccc1N1CCN(C(=O)C2CC=CCC2C(=O)O)CC1 (centres undefined) | 6.2 | 1.0 | 6.0 | 1.8 | -0.2 | -1.2
COc1ccc(-c2nc3ccc(N4CCCC4)cc3c(=O)[nH]2)cc1OC | 3.4 | 5.2 | 7.2 | 15.1* | -1.0 | -1.1
C/C(=N/NC(=O)c1ccc(Br)o1)c1cccc(NC(=O)c2ccc(F)cc2)c1 | / | / | / | / | / | -4.2
CC(C)C[C@H](NC(=O)OC(C)(C)C)C(=O)N[C@@H](CO)[C@H](O)[C@@H]1C[C@@H]1C(=O)NC1CCCCC1 | / | / | / | / | / | -1.1
COC(=O)c1sccc1NC(=S)N1CCN(C)CC1 | -5.9 | -0.6 | 6.7 | 3.9 | -0.2 | 0.8
CN(C)C(=S)Oc1ccccc1-c1ccccc1OC(=S)N(C)C | / | / | / | / | / | -6.4
Cc1cc(C)cc(C(=O)NC(=S)Nc2cccnc2)c1 | / | / | / | / | / | -7.1
COc1ccc(CN(C)C(=O)c2[nH]c(C)c(C(C)=O)c2C)cc1F | / | / | / | / | / | -1.0
CCN1/C(=C/C=C/C=C/C=C/c2sc3ccccc3[n+]2CC)Sc2ccccc21 | / | / | / | / | / | 4.2
CCOc1cc(CNc2ccc3c(c2)OCCO3)cc(Br)c1OCC(N)=O | -1.3 | 1.1 | -1.3 | 21.1 | -0.8 | -6.7
Cc1ccc(NS(=O)(=O)c2ccc(OCC(=O)NCc3cccnc3)cc2)cc1 | 2.9 | 0.7 | 2.2 | 3.7 | 1.5 | 6.3
CC(=O)c1cn(CC(=O)Nc2ccc(C)cc2C)c2ccccc12 | 13.5 | 25.2* | 38.8* | 3.9 | -2.1 | 2.3
CSCc1ccc(C(=O)NC(C)c2ccc(-n3ccnc3)cc2)cc1 (centres undefined) | / | / | / | / | / | -3.8
Cc1ccc(C2=NNC(C(O)C(O)C(O)C(O)CO)S2)cc1 (centres undefined) | -15.2 | -1.3 | 3.4 | 41.8* | -2.4 | -2.9
CCOC(=O)c1[nH]c(C)c(C(=O)N2CCN(c3ccccc3)CC2)c1C | 19.7 | 7.6 | 6.0 | 4.6 | -1.4 | -1.4
Cc1ccc(CN2C(=O)/C(=C\c3ccc(C(=O)NCc4cccnc4)cc3)Oc3ccccc32)cc1 | 71.7* | -4.4 | -2.2 | 2.1 | 1.3 | -0.4
COC(=O)CSC1=C(C#N)C(c2ccc(F)cc2)CC(=O)N1 (centres undefined) | -27.9 | 2.0 | 42.8* | 5.5 | -0.8 | 5.2
COc1ccc(-c2n[nH]c(C(F)(F)F)c2-c2cc3ccccc3o2)c(O)c1 | 22.9 | -2.1 | 0.8 | 30.2* | 93.7* | 3.0
Cc1ccc(-n2c(-c3ccccc3)c[n+]3c2CCC3)cc1 | -1.0 | 76.8* | 68.0* | 4.2 | 0.5 | 3.6
CC(C)(CNc1ccc(C(F)(F)F)cc1[N+](=O)[O-])N1CCOCC1 | / | / | / | / | / | 2.7
COc1ccc(N(C(=O)c2ccccc2C)S(=O)(=O)c2cccs2)cc1 | 93.4* | 67.8* | 74.0* | 15.5* | 98.7* | 71.5*
